# High-throughput results deposited in PubChem BioAssay by The Scripps Research Institute Molecular Screening Center.
# This is a sample that favours compounds with a hit; in the whole collection about 4% have one here.
# OX1R antag-1: antagonists of human orexin 1 receptor (OX1R); O43613; OX1R-expressing cells, FRET antagonist read-out; inhibition, % at 6.6 µM; 1.8% of 330,000 active; AID 485270; in the data active means inhibition mostly above about 38%, no sharp cut-off; inactive means mostly below about 40%;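 further: 0% = agonist challenge alone and 100% = reference antagonist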
# Target sequence (O43613 whole entry, looked up): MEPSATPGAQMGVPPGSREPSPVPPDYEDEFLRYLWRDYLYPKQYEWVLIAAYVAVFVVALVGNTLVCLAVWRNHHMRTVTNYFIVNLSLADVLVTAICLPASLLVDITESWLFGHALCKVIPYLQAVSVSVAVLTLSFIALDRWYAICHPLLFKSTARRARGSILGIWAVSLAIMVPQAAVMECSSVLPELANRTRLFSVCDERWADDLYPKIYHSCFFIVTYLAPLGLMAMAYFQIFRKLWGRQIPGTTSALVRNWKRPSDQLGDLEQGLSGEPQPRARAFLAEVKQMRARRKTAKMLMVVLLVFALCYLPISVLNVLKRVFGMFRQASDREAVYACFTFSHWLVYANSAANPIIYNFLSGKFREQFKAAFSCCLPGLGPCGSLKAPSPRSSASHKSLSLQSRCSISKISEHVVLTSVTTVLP
# TAAR1 antagonist: human TAAR1 antagonism; CHO RD-HGA16 TAAR1, Fluo-8 calcium fluorescence, antagonist; 1.5% of 360,000 active; inhibition, % at 3 µM; Q96RJ0;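 active means inhibition above a per-plate cutoff, the mean inhibition of test compounds on that plate plus 3 SD, cut at about 49% in these data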;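 further: 0% = DMSO plus EC80 beta-PEA response and 100% = DMSO alone without agonist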
# Target sequence (Q96RJ0 whole entry, looked up): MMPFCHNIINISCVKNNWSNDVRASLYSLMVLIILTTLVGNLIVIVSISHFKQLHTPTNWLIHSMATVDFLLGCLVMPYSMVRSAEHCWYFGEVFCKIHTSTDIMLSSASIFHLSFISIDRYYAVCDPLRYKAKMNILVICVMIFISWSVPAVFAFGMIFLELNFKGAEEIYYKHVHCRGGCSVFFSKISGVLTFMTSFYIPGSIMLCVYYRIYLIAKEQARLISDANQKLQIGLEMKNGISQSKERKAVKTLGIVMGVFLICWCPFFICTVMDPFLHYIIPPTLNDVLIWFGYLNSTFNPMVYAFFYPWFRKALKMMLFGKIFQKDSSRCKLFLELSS
#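 test system = CHO RD-HGA16 cells bearing hTAAR1 | replication = singlicate | controls = DMSO-only wells and EC80 β-PEA-stimulated wells | reagent = EC80 β-phenethylamine stimulus | read-out basis = percent inhibition of PEA-evoked calcium signal, max/basal emission ratio | schedule = seeding 17-24 h prior, 75-min 37 °C, 30-min RT dye loading | signal = kinetic Fluo-8 calcium fluorescence measurement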
# OX1R antag-2: blocks the human orexin 1 receptor; O43613; CHO/OX1R cells, Fluo-8 calcium fluorescence, orexin A; inhibition, % at 5 µM; 0.43% of 330,000 active; AID 434989;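 active means inhibition above its plate's threshold, mean inhibition of all tested compounds on the plate plus 3 SD, cut at about 37% in these data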;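 further: 0% = orexin A challenge wells and 100% = SB-334867-A antagonist wells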
# CHO parental Ca: signal in parental CHO cells, OX1R antagonist counter-screen; parental CHO-K1, ATP-induced calcium, Fluo-8 fluorescence; 0.63% of 330,000 active; inhibition, % at 5.6 µM;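 active means inhibition above that plate's mean sample inhibition plus 3 SD, cut at about 26% in these data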;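 further: 0% = ATP-challenged DMSO wells and 100% = DMSO wells without ATP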
#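 Material: Parental CHO cells | Reagent: ATP | Compound dosing: Single nominal dose of 5.6 µM per compound | Detection: Intracellular calcium via Fluo-8 no-wash fluorescent dye | Read-out: % inhibition of ATP-induced calcium mobilization | Benchmarks: Low control ATP plus DMSO, high control DMSO only | Replicates: Singlicate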
# TAAR1 agonist: agonists of human TAAR1. 0.99% of 360,000 active. activation, % at 3 µM. AID 624467. Q96RJ0. CHO RD-HGA16 TAAR1, Fluo-8 calcium fluorescence; vehicle wells 0%, saturating PEA agonist 100%;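 active means activation above the mean activation of all test compounds in the run plus 3 SD, cut at about 38% in these data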
#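 System: CHO RD-HGA16 cells carrying human TAAR1 plus Gα16; Incubation: 17-24 h seeding, 75 min 37 °C dye, 30 min RT; Measured by: Fluo-8 fluorescence, 5 s baseline then 140 s kinetic read; Control set: DMSO and PEA EC100; Replication: single well for each compound.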
# nonsel antag count: nonselective antagonism, TAAR1 counter-screen. shares compounds with TAAR1 antagonist. counterscreen cell line, calcium fluorescence, antagonist mode. inhibition, % at 3 µM. 77% of 2,400 active. AID 651780; in the data active means inhibition above about 22%;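 further: CHO-Ga16 host cells stimulated with ATP at an EC80 level; 0% = agonist EC80 plus vehicle and 100% = vehicle without agonist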
# TAAR1 antag conf: confirmation of human TAAR1 antagonists. 40% of 2,400 active. AID 651785. inhibition, % at 3 µM. TAAR1-expressing cells, fluorescence antagonist read-out. shares compounds with TAAR1 antagonist; in the data active means inhibition above about 49%;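 further: CHO-Ga16 host cells challenged with agonist PEA near its EC80; 0% = agonist at EC80 plus vehicle and 100% = vehicle with no agonist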
# Ga16 ag counter-1: nonselective Ga16 agonist in TAAR1 antagonist counter-screen | shares compounds with TAAR1 antagonist | Ga16-expressing cells, calcium fluorescence, agonist counterscreen | activation, % at 3 µM | 18% of 2,400 active | AID 651953; in the data active means activation above about 12%;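 further: 0% = vehicle wells and 100% = saturating stimulus response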
# TAAR1 ag counter: TAAR1 agonism, antagonist counter-screen. shares compounds with TAAR1 antagonist. hTAAR1 cell line, fluorescence activation, agonist mode. 2% of 2,400 active. activation, % at 3 µM. AID 651955; in the data active means activation above about 37%;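 further: CHO cells stably expressing TAAR1 with calcium dye readout; 0% = DMSO vehicle and 100% = full agonist response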
# TAAR1 ag conf: human TAAR1 agonism, confirmed; shares compounds with TAAR1 agonist; CHO RD-HGA16 TAAR1, Fluo-8 calcium fluorescence; scaled: DMSO 0%, maximal phenethylamine 100%; 82% of 2,400 active; AID 651783; activation, % at 3 µM;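 active means activation above a cutoff set at the run's mean compound activation plus 3 SD, cut at about 39% in these data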
# Ga16 ag counter-2: nonselective agonism, TAAR1 counter-screen. 50% of 2,400 active. activation, % at 3 µM. shares compounds with TAAR1 agonist. CHO-Ga16 parental, Fluo-8 calcium fluorescence; normalized to maximal ATP response, DMSO zero. AID 651787;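 active means activation above the run cutoff, the mean activation over all tested wells plus 3 SD, cut at about 12% in these data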;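 further: 0% = DMSO wells and 100% = maximal ATP response on the peak over basal ratio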
# TAAR1 desensitize: human TAAR1 agonist that also desensitizes the receptor; shares compounds with TAAR1 agonist; CHO RD-HGA16 hTAAR1, Fluo-8 calcium, beta-PEA response inhibition; inhibition, % at 3 µM; 46% of 2,400 active; AID 651951;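 active means inhibition above the run cutoff, the mean inhibition of all test compounds plus 3 SD, cut at about 49% in these data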;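 further: beta-PEA stimulus applied at its EC80; loss of beta-PEA calcium signal after compound pretreatment read as receptor desensitization; 0% = DMSO with beta-PEA at EC80 and 100% = DMSO alone without agonist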
# Ga16 antag count: counter-screen for TAAR1 agonists: nonselective Ga16 antagonists | CHO-Ga16 ATP-induced calcium, Fluo-8 fluorescence | shares compounds with TAAR1 agonist | 39% of 2,400 active | inhibition, % at 3 µM;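 active means inhibition above the plate's mean compound inhibition plus 3 SD, computed per plate, cut at about 22% in these data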;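 further: 0% = EC80 ATP with DMSO and 100% = DMSO wells without ATP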
# Starred values were filed as active, the others as inactive; . = no result shown.
SMILES,OX1R antag-1,TAAR1 antagonist,OX1R antag-2,CHO parental Ca,TAAR1 agonist,TAAR1 ag conf,Ga16 ag counter-2,TAAR1 desensitize,Ga16 antag count,others
C=CCN=C1NC(c2cccc(Cl)c2)C(C(=O)OC)=C(C)N1Cc1cccc(C(F)(F)F)c1 (stereo not given),.,81*,.,.,67*,36,27*,56*,51*,
COc1ccc(C(=O)NC(=S)NNC(=O)c2ccc(C)cc2)cc1,5,106*,59*,49*,170*,157*,124*,105*,70*,
O=C(O)c1cc2ccccc2c2c1C(=O)c1ccccc1-2,.,-11,.,.,1,.,.,.,.,
Cc1ccc(CN2CCC(c3cc(-c4ccc(Cl)cc4)n[nH]3)CC2)cc1,-2,33,-25,6,67*,85*,21*,75*,31*,
O=S(=O)(Nc1nc2ccc(Cl)cc2s1)c1cccs1,9,.,-2,-4,.,.,.,.,.,
CCN(CC)C(=O)c1cc2cc([N+](=O)[O-])ccc2s1,50,-5,-16,-3,11,.,.,.,.,
O=C(C[C@@H]1CC[C@H](NC(=O)Cc2ccccn2)[C@@H](CO)O1)NCCc1ccccc1,.,-11,.,.,47*,63*,2,12,8,
CC(C)(C)OC(=O)C[C@H]1C/C=C\C[C@@H](CC(=O)N(CCO)Cc2ccccc2)C(=O)N[C@@H](c2ccccc2)COC1=O,7,43,-24,-17,17,.,.,.,.,
Cc1ccc(NC(=O)c2cc(-c3ccco3)on2)cc1C,14,14,-10,-9,10,.,.,.,.,
C=CCn1c(SCC(=O)NCCc2ccccc2)nnc1C(C)NC(=O)c1cccs1 (stereo not given),13,-9,-14,-10,49*,66*,1,16,11,
Cc1ccccc1C(=O)Nc1ccc2nc3n(c(=O)c2c1)CCCC3,6,5,-41,-21,5,.,.,.,.,
CCCc1cc(=O)[nH]c(SCC(=O)N2CCc3ccccc3C2)n1,9,55*,-14,-14,85*,92*,5,29,0,
Fc1cccc(CCN2CCNC[C@H]2Cc2cccc3ccccc23)c1,18,21,-7,3,68*,80*,16*,46,27*,
O=C(NCc1ccco1)c1cc(-c2cccs2)nc2ccccc12,22,62*,-7,-18,12,.,.,.,.,nonsel antag count=27*;TAAR1 antag conf=42;Ga16 ag counter-1=6;TAAR1 ag counter=3
O=C(Nc1ccc(Cl)cc1)N1CCc2ccccc2C1,27,0,-21,-20,30,.,.,.,.,
C=CC[C@@H](Cc1ccc(F)cc1)C(=O)OC[C@H]1CCCN1C(=O)[C@@H](CC=C)CC(=O)N[C@H](CO)Cc1ccccc1,-3,81*,27,8,22,.,.,.,.,nonsel antag count=41*;TAAR1 antag conf=43;Ga16 ag counter-1=13*;TAAR1 ag counter=7
O=S(=O)(Nc1cc(C(F)(F)F)ccc1N1CCOCC1)c1ccc2ccccc2c1,4,-7,-40,-29,0,.,.,.,.,
COc1ccccc1N(C)S(=O)(=O)c1ccc(C(=O)OCC(=O)NCc2cccs2)cc1,20,83*,-23,-5,15,.,.,.,.,nonsel antag count=38*;TAAR1 antag conf=62*;Ga16 ag counter-1=10;TAAR1 ag counter=13
Cc1c(C(=O)OCC(=O)Nc2ccc(N3CCOCC3)cc2)oc2ccccc12,20,-23,-20,21,1,.,.,.,.,
Cc1ccc(-n2nnnc2SCC(=O)c2c(N)n(C3CC3)c(=O)[nH]c2=O)c(C)c1,5,-18,-20,-20,55*,24,8,-6,-9,
CC1(C)C(=O)Nc2ccccc2N1C(=O)COC(=O)/C=C/c1ccc(OC(F)F)cc1,26,57*,-16,-6,21,.,.,.,.,nonsel antag count=31*;TAAR1 antag conf=46;Ga16 ag counter-1=12*;TAAR1 ag counter=10
COc1cccc(C(C)(O)c2nc(-c3ccc(F)c(Cl)c3)cs2)c1 (stereo not given),.,0,.,.,2,.,.,.,.,
CS(=O)(=O)N(CC(=O)N1CCN(Cc2ccccc2)CC1)c1ccccc1Br,12,-3,-2,4,1,.,.,.,.,
CNC[C@H](CC1CCCCC1)NC[C@H](Cc1ccccc1)NCCC12CC3CC(CC(C3)C1)C2,12,37,25,20,56*,94*,81*,81*,89*,
COC(=O)C1(CC2CC(c3cccc(Br)c3)=NO2)CCN(C(=O)OC(C)(C)C)CC1 (stereo not given),15,71*,-29,-8,12,.,.,.,.,nonsel antag count=29*;TAAR1 antag conf=64*;Ga16 ag counter-1=5;TAAR1 ag counter=7
Cc1ccc(NC(=O)[C@H](C)NC(=O)C2CCN(C(=O)[C@@H](N)CC(C)C)CC2)cc1,7,-21,-8,4,1,.,.,.,.,
CCC(=O)NC(=S)NNC(=O)c1ccc(OC)cc1,7,11,-6,1,3,.,.,.,.,
O=c1c2ccc(Cl)cc2nc(-c2cccc(C(F)(F)F)c2)n1O,27,2,5,4,52*,22,32*,8,11,
Cc1ccccc1C(=O)NNC(=S)NC(=O)c1cccs1,0,65*,24,21,128*,67*,69*,29,30*,
c1csc(-c2nc(NCCCN3CCOCC3)c3ccccc3n2)c1,9,6,-24,-9,12,.,.,.,.,
